Results: ChEMBL document CHEMBL1156775 (J Med Chem, 2010)

Tests used:
[1] = target: Kappa-type opioid receptor (Homo sapiens, UniProt P41145); assay: Displacement of [3H]U69593 from human kappa opioid receptor expressed in CHO cells; format: cell-based
Mu-type opioid receptor = Mu-type opioid receptor (Homo sapiens, UniProt P35372); assay: Displacement of [3H]DAMGO from human mu opioid receptor expressed in CHO cells; format: cell-based
[2] = target: Delta-type opioid receptor (Homo sapiens, UniProt P41143); assay: Displacement of [3H]naltrindole from human delta opioid receptor expressed in CHO cells; format: cell-based
Chain of Delta-type opioid receptor (P41143 whole entry): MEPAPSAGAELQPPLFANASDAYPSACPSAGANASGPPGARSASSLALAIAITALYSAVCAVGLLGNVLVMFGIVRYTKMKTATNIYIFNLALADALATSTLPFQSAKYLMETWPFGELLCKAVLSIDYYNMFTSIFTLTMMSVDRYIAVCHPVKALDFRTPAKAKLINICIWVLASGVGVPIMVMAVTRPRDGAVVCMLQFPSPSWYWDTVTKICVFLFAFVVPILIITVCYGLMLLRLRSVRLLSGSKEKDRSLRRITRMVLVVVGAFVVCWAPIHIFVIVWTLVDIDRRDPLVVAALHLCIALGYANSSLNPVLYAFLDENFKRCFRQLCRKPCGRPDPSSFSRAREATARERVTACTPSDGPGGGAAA
Method in brief: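 CHO cells stably expressing a single human opioid receptor were grown in DMEM with 10% FBS and penicillin/streptomycin at 37 °C in 5% CO2. Their membranes were incubated with radioligand and 12 concentrations of test compound at 25 °C in 50 mM Tris-HCl, pH 7.5.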

Homo sapiens [3] = species: Homo sapiens; assay: Selectivity ratio of Ki for human kappa opioid receptor to Ki for human mu opioid receptor
Homo sapiens [4] = species: Homo sapiens; assay: Selectivity ratio of Ki for human delta opioid receptor to Ki for human mu opioid receptor

Chain of Kappa-type opioid receptor (P41145 whole entry): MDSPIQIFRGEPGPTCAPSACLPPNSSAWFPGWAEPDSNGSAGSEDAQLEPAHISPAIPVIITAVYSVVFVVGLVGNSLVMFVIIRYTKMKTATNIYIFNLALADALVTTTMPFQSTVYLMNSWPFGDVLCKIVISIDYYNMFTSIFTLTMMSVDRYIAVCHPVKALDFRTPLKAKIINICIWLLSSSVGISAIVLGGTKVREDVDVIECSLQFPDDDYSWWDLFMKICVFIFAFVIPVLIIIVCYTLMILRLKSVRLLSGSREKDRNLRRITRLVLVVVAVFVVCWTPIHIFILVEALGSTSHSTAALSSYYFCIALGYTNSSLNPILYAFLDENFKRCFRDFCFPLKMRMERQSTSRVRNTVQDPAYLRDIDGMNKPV
Chain of Mu-type opioid receptor (P35372 whole entry): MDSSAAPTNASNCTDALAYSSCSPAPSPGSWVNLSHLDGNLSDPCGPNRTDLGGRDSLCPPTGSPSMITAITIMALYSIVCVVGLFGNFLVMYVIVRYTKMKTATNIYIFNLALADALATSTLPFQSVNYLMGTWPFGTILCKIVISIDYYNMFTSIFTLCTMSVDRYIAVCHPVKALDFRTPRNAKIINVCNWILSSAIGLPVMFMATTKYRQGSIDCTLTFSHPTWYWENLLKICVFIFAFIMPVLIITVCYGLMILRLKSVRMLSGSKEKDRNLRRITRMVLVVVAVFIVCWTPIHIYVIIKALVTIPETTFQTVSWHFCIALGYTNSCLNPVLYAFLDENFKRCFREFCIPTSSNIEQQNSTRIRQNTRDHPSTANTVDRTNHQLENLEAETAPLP

Row | Structure (SMILES) | Ki [1] [nM] | Ki (Mu-type opioid receptor) [nM] | Ki [2] [nM] | Ratio Ki (Homo sapiens [3]) | Ratio Ki (Homo sapiens [4])
1 | CCCNCc1cc2c(cc1O)[C@@]13CCCC[C@H]1[C@@H](C2)N(CC1CCC1)CC3 | 350 | 330 | > 10000 | 1 | –
2 | CCN(CCCCN(CC)Cc1cc2c(cc1O)[C@@]13CCCC[C@H]1[C@@H](C2)N(CC1CCC1)CC3)Cc1cc2c(cc1O)[C@@]13CCCC[C@H]1[C@@H](C2)N(CC1CCC1)CC3 | 44 | 160 | 1100 | 0.3 | 7
3 | COc1ccc(Nc2ccc3c(c2)[C@@]24CCCC[C@H]2[C@@H](C3)N(CC2CC2)CC4)cc1 | 0.03 | 0.026 | 1.7 | 1 | 65
4 | c1ccc(Nc2ccc3c(c2)[C@@]24CCCC[C@H]2[C@@H](C3)N(CC2CC2)CC4)cc1 | 0.047 | 0.08 | 5.4 | 0.5 | 68
5 | OCCCCCCCCCCC(O)c1cc2c(cc1O)[C@@]13CCCC[C@H]1[C@@H](C2)N(CC1CCC1)CC3 (mixture of isomers) | 26 | 36 | 610 | 1 | 23
6 | O=C(Nc1ccc(I)cc1)Oc1ccc2c(c1)[C@@]13CCCC[C@H]1[C@@H](C2)N(CC1CCC1)CC3 | 0.99 | 1.1 | 67 | 1 | 68
7 | CN1CC[C@]23CCCC[C@H]2[C@H]1Cc1cc2c(cc13)OCN(Cc1ccccc1)C2 | 310 | 110 | > 10000 | 3 | –
8 | COc1ccc(Nc2ccc3c(c2)[C@@]24CCCC[C@H]2[C@@H](C3)N(CC2CCC2)CC4)cc1 | 0.59 | 0.61 | 19 | 1 | 3
9 | Oc1cc2c(cc1CNCCCCCCNCc1cc3c(cc1O)[C@@]14CCCC[C@H]1[C@@H](C3)N(CC1CCC1)CC4)C[C@@H]1[C@@H]3CCCC[C@]23CCN1CC1CCC1 | 37 | 76 | 850 | 0.5 | 12
10 | Ic1ccc(CNc2ccc3c(c2)[C@@]24CCCC[C@H]2[C@@H](C3)N(CC2CC2)CC4)cc1 | 0.79 | 0.71 | 34 | – | –
11 | Ic1ccc(CN(Cc2ccc(I)cc2)c2ccc3c(c2)[C@@]24CCCC[C@H]2[C@@H](C3)N(CC2CCC2)CC4)cc1 | 16 | 16 | 960 | 1 | 60
12 | O=C(Nc1ccc(I)cc1)Nc1ccc2c(c1)[C@@]13CCCC[C@H]1[C@@H](C2)N(CC1CCC1)CC3 | 28 | 24 | 250 | 0.5 | 4
13 | Oc1cc2c(cc1C(O)CCCCCCCCCCC(O)c1cc3c(cc1O)[C@@]14CCCC[C@H]1[C@@H](C3)N(CC1CCC1)CC4)C[C@@H]1[C@@H]3CCCC[C@]23CCN1CC1CCC1 (mixture of isomers) | 31 | 35 | 730 | 1 | 24
14 | Oc1cc2c(cc1CNCCCCCCCCNCc1cc3c(cc1O)[C@@]14CCCC[C@H]1[C@@H](C3)N(CC1CCC1)CC4)C[C@@H]1[C@@H]3CCCC[C@]23CCN1CC1CCC1 | 40 | 24 | 1000 | 2 | 42
15 | CN1CC[C@]23CCCC[C@H]2[C@H]1Cc1ccc(NC(=O)Nc2ccc(I)cc2)cc13 | 280 | 17 | 300 | 16 | 18
16 | COc1ccc(CNc2ccc3c(c2)[C@@]24CCCC[C@H]2[C@@H](C3)N(CC2CC2)CC4)cc1 | 0.51 | 0.31 | 20 | 2 | 65
17 | CCCCC(O)c1cc2c(cc1O)[C@@]13CCCC[C@H]1[C@@H](C2)N(CC1CCC1)CC3 (mixture of isomers) | 13 | 17 | 72 | 1 | 6
18 | Oc1cc2c(cc1CNCCCCNCc1cc3c(cc1O)[C@@]14CCCC[C@H]1[C@@H](C3)N(CC1CCC1)CC4)C[C@@H]1[C@@H]3CCCC[C@]23CCN1CC1CCC1 | 4.9 | 6.8 | 190 | 0.7 | 28

Row | Structure (SMILES) | Ki [1] [nM] | Ki (Mu-type opioid receptor) [nM] | Ki [2] [nM] | Ratio Ki (Homo sapiens [3]) | Ratio Ki (Homo sapiens [4])
19 | Ic1ccc(CNc2ccc3c(c2)[C@@]24CCCC[C@H]2[C@@H](C3)N(CC2CCC2)CC4)cc1 | 5.8 | 5.4 | 190 | 1.1 | 35
20 | O=C(Nc1ccccc1)Nc1ccc2c(c1)[C@@]13CCCC[C@H]1[C@@H](C2)N(CC1CC1)CC3 | 1.6 | 3.9 | 16 | 0.5 | 4
21 | CN1CC[C@]23CCCC[C@H]2[C@H]1Cc1cc(CNCc2ccccc2)c(O)cc13 | 380 | 190 | > 10000 | 2 | –
22 | CN1CC[C@]23CCCC[C@H]2[C@H]1Cc1ccc(NC(=O)Nc2ccccc2)cc13 | 340 | 11 | 320 | 31 | 29
23 | OCc1cc2c(cc1O)[C@@]13CCCC[C@H]1[C@@H](C2)N(CC1CCC1)CC3 | 86 | 360 | > 10000 | 0.25 | –
24 | O=C(Nc1ccc(I)cc1)Nc1ccc2c(c1)[C@@]13CCCC[C@H]1[C@@H](C2)N(CC1CC1)CC3 | 12 | 23 | 94 | 0.5 | 4
25 | CCN(CCCCCCN(CC)Cc1cc2c(cc1O)[C@@]13CCCC[C@H]1[C@@H](C2)N(CC1CCC1)CC3)Cc1cc2c(cc1O)[C@@]13CCCC[C@H]1[C@@H](C2)N(CC1CCC1)CC3 | 54 | 64 | 710 | 1 | 13
26 | O=C(Nc1ccc(I)cc1)Oc1ccc2c(c1)[C@@]13CCCC[C@H]1[C@@H](C2)N(CC1CC1)CC3 | 0.6 | 0.58 | 14.6 | 1 | 24
27 | Oc1cc2c(cc1C(O)CCCCC(O)c1cc3c(cc1O)[C@@]14CCCC[C@H]1[C@@H](C3)N(CC1CCC1)CC4)C[C@@H]1[C@@H]3CCCC[C@]23CCN1CC1CCC1 (mixture of isomers) | 67 | 74 | 1600 | 1 | 24
28 | c1ccc(Nc2ccc3c(c2)[C@@]24CCCC[C@H]2[C@@H](C3)N(CC2CCC2)CC4)cc1 | 1.5 | 1.7 | 39 | 1 | 2
29 | COc1ccc(CN(Cc2ccc(OC)cc2)c2ccc3c(c2)[C@@]24CCCC[C@H]2[C@@H](C3)N(CC2CC2)CC4)cc1 | 3.9 | 2.5 | 120 | 2 | 48
30 | NCc1cc2c(cc1O)[C@@]13CCCC[C@H]1[C@@H](C2)N(CC1CCC1)CC3 | 140 | 290 | > 10000 | 0.5 | –
31 | c1ccc(CNc2ccc3c(c2)[C@@]24CCCC[C@H]2[C@@H](C3)N(CC2CCC2)CC4)cc1 | 2.8 | 1.7 | 130 | 1.6 | 76
32 | CCC(O)c1cc2c(cc1O)[C@@]13CCCC[C@H]1[C@@H](C2)N(CC1CCC1)CC3 (mixture of isomers) | 72 | 180 | > 10000 | 0.3 | –
33 | O=C(CCCCC(=O)NCc1cc2c(cc1O)[C@@]13CCCC[C@H]1[C@@H](C2)N(CC1CCC1)CC3)NCc1cc2c(cc1O)[C@@]13CCCC[C@H]1[C@@H](C2)N(CC1CCC1)CC3 | 30 | 36 | – | 1 | 21
34 | O/N=C\c1cc2c(cc1O)[C@@]13CCCC[C@H]1[C@@H](C2)N(CC1CCC1)CC3 | – | – | – | 0.16 | 47
35 | CN1CC[C@]23CCCC[C@H]2[C@H]1Cc1ccc(OC(=O)Nc2ccc(I)cc2)cc13 | 5.2 | 0.34 | 160 | 15 | 4
36 | c1ccc(CNc2ccc3c(c2)[C@@]24CCCC[C@H]2[C@@H](C3)N(CC2CC2)CC4)cc1 | 0.34 | 0.26 | 29 | 1.4 | 112
